ChEMBL document CHEMBL2029264, “Indole-based fibrates as potential hypolipidemic and antiobesity agents” (J Med Chem, 2012)
Calls of active or inactive are those of the source. The calls are words filed in the database; no cut-off is given here.

Tests used:
Rattus norvegicus [1] = assay: Antiobesity activity in HFD-induced hyperlipidemic Charles Foster rat assessed as decrease in food efficacy ratio at 100 mg/kg, po administered for 4 weeks; type: functional, organism-based; set-up: dose 100 mg/kg
Summary of the method: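 Adult male Charles Foster rats given high-fat or normal diet 4 weeks, then diet plus vehicle or daily dosing 4 more weeks, sacrificed at week 8. Body weight gain, food intake, food efficiency ratio (weight gain/food intake over the period), and mesenteric, gonadal, inguinal and perirenal fat-pad weights recorded; mean ± SD, n = 6.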

Rattus norvegicus [2] = assay: Antihyperlipidemic activity in Triton WR-1339-induced hyperlipidemic rat assessed as decrease in plasma triglyceride level at 100 mg/kg, po relative to control; type: functional; set-up: scale not given: the % may be the effect or the level left
Summary of the method: (§1)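 Triton WR-1339 given to rats to induce hyperlipidemia; oral dosing. Plasma TC, PL, TG in mg/dL; PHLA as […]/h/mL plasma. Mean ± SD of six rats; Triton group compared with control, Triton plus dosed group compared with Triton group.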

Rattus norvegicus [3] = assay: Antihyperlipidemic activity in HFD-induced hyperlipidemic Charles Foster rat assessed as decrease in liver triglyceride level at 100 mg/kg, po administered for 4 weeks relative to control; type: functional; set-up: scale not given: the % may be the effect or the level left
Summary of the method: (§2)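 Adult male Charles Foster rats (200−225 g), high-fat diet 4 weeks, then diet plus daily dosing 4 more weeks; overnight fast, sacrifice, liver washed in cold 0.15 M KCl and held at 4 °C. Lipids extracted from liver homogenate in CHCl3/CH3OH (2:1 v/v), TC, PL and TG read in mg/g; pooled data from 6 rats/group, mean ± SD.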

Rattus norvegicus [4] = assay: Antihyperlipidemic activity in HFD-induced hyperlipidemic Charles Foster rat assessed as decrease in liver phospholipid level at 100 mg/kg, po administered for 4 weeks relative to control; type: functional; set-up: scale not given: the % may be the effect or the level left; summary of the method: as §2
Rattus norvegicus [5] = assay: Antihyperlipidemic activity in HFD-induced hyperlipidemic Charles Foster rat assessed as decrease in plasma VLDL-apoprotein level at 100 mg/kg, po administered for 4 weeks relative to control; type: functional; set-up: scale not given: the % may be the effect or the level left
Summary of the method: (§3)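 After 4 weeks high-fat feeding plus 4 weeks daily dosing, overnight fast, retro-orbital blood into EDTA tubes. Serum split into VLDL, LDL and HDL by polyanionic precipitation; each fraction assayed for TC, PL, TG and apoprotein (mg/dL plasma). Pooled data from 6 rats/group, mean ± SD, dosed groups compared with high-fat group.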

Rattus norvegicus [6] = assay: Antihyperlipidemic activity in Triton WR-1339-induced hyperlipidemic rat assessed as decrease in plasma triglyceride level at 150 mg/kg, po; type: functional
Summary of the method: (§4)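 Separate set of Triton WR-1339-induced hyperlipidemic rats, oral doses of 50, 100 and 150 mg/kg. Plasma TC, PL, TG in mg/dL; PHLA as […]/h/mL plasma. Mean ± SD of six rats versus Triton group.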

Rattus norvegicus [7] = assay: Antihyperlipidemic activity in HFD-induced hyperlipidemic Charles Foster rat assessed as decrease in liver total cholesterol level at 100 mg/kg, po administered for 4 weeks relative to control; type: functional; set-up: scale not given: the % may be the effect or the level left; summary of the method: as §2
Rattus norvegicus [8] = assay: Antihyperlipidemic activity in HFD-induced hyperlipidemic Charles Foster rat assessed as increase in plasma HDL-triglyceride level at 100 mg/kg, po administered for 4 weeks relative to control; type: functional; summary of the method: as §3
Rattus norvegicus [9] = assay: Antihyperlipidemic activity in Triton WR-1339-induced hyperlipidemic rat assessed as increase in PHLA enzyme level at 100 mg/kg, po; type: functional; summary of the method: as §1
Rattus norvegicus [10] = assay: Antihyperlipidemic activity in HFD-induced hyperlipidemic Charles Foster rat assessed as increase in cholic acid excretion in feces at 100 mg/kg/day, po administered for 4 weeks measured after 30 days relative to control; type: functional
Summary of the method: (§5)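 Rats fed high-fat diet 4 weeks, then diet plus daily dosing 4 weeks. Cholic and deoxycholic acid excreted in feces measured; dosed groups compared with high-fat group, control compared with high-fat group.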

Rattus norvegicus [11] = assay: Antihyperlipidemic activity in HFD-induced hyperlipidemic Charles Foster rat assessed as decrease in plasma LDL-phospholipid level at 100 mg/kg, po administered for 4 weeks relative to control; type: functional; set-up: scale not given: the % may be the effect or the level left; summary of the method: as §3
Rattus norvegicus [12] = assay: Antihyperlipidemic activity in HFD-induced hyperlipidemic Charles Foster rat assessed as decrease in plasma VLDL-total cholesterol level at 100 mg/kg, po administered for 4 weeks relative to control; type: functional; set-up: scale not given: the % may be the effect or the level left; summary of the method: as §3
Rattus norvegicus [13] = assay: Antihyperlipidemic activity in HFD-induced hyperlipidemic Charles Foster rat assessed as decrease in serum total cholesterol level at 100 mg/kg, po administered for 4 weeks relative to control; type: functional; set-up: scale not given: the % may be the effect or the level left
Summary of the method: (§6)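 Male Charles Foster rats (200−225 g): high-fat diet 4 weeks, then diet plus daily dosing 4 weeks. Overnight fast, retro-orbital blood in EDTA (3 mg/mL blood), centrifuged to serum. TC, PL, TG in mg/dL; LCAT as nmol cholesterol released/h/L plasma. Mean ± SD; dosed groups compared with high-fat group, P by significance levels.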

Rattus norvegicus [14] = assay: Antihyperlipidemic activity in Triton WR-1339-induced hyperlipidemic rat assessed as increase in LCAT enzyme level at 100 mg/kg, po; type: functional; summary of the method: as §1
Rattus norvegicus [15] = assay: Antihyperlipidemic activity in Triton WR-1339-induced hyperlipidemic rat assessed as decrease in plasma phospholipid level at 50 mg/kg, po; type: functional; summary of the method: as §4
Rattus norvegicus [16] = assay: Antihyperlipidemic activity in HFD-induced hyperlipidemic Charles Foster rat assessed as increase in plasma HDL-apoprotein level at 100 mg/kg, po administered for 4 weeks relative to control; type: functional; summary of the method: as §3
Rattus norvegicus [17] = assay: Antihyperlipidemic activity in HFD-induced hyperlipidemic Charles Foster rat assessed as increase in plasma HDL-total cholesterol level at 100 mg/kg, po administered for 4 weeks relative to control; type: functional; summary of the method: as §3
Rattus norvegicus [18] = assay: Antihyperlipidemic activity in Triton WR-1339-induced hyperlipidemic rat assessed as decrease in plasma total cholesterol level at 50 mg/kg, po; type: functional; summary of the method: as §4
Rattus norvegicus [19] = assay: Antihyperlipidemic activity in po dosed Triton WR-1339-induced hyperlipidemic rat assessed as increase in LCAT enzyme level; type: functional, organism-based; summary of the method: as §1
Rattus norvegicus [20] = assay: Antihyperlipidemic activity in Triton WR-1339-induced hyperlipidemic rat assessed as decrease in plasma phospholipid level at 100 mg/kg, po relative to control; type: functional; set-up: scale not given: the % may be the effect or the level left; summary of the method: as §1
Rattus norvegicus [21] = assay: Antihyperlipidemic activity in Triton WR-1339-induced hyperlipidemic rat assessed as decrease in plasma phospholipid level at 150 mg/kg, po; type: functional; summary of the method: as §4
Rattus norvegicus [22] = assay: Toxicity in HFD-induced hyperlipidemic Charles Foster rat assessed as mortality at 100 mg/kg/day, po administered for 4 weeks; type: organism-based; set-up: route oral; conditions: in vivo, 672 h
Summary of the method: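 Male Charles Foster rats (200−225 g) were fed a high-fat diet for 4 weeks, then dosed at 100 mg/kg/d alongside the same diet for 4 more weeks. Survival was monitored. After an overnight fast, blood was drawn and the animals were sacrificed. Macroscopic inspection and autopsy were then performed, with n = 6 per group.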

Rattus norvegicus [23] = assay: Antihyperlipidemic activity in HFD-induced hyperlipidemic Charles Foster rat assessed as increase in serum LCAT enzyme level at 100 mg/kg, po administered for 4 weeks relative to control; type: functional; summary of the method: as §6
Rattus norvegicus [24] = assay: Antihyperlipidemic activity in HFD-induced hyperlipidemic Charles Foster rat assessed as decrease in plasma LDL-total cholesterol level at 100 mg/kg, po administered for 4 weeks relative to control; type: functional; set-up: scale not given: the % may be the effect or the level left; summary of the method: as §3
Rattus norvegicus [25] = assay: Antihyperlipidemic activity in Triton WR-1339-induced hyperlipidemic rat assessed as decrease in plasma total cholesterol level at 100 mg/kg, po relative to control; type: functional; set-up: scale not given: the % may be the effect or the level left; summary of the method: as §1
Rattus norvegicus [26] = assay: Antihyperlipidemic activity in HFD-induced hyperlipidemic Charles Foster rat assessed as increase in deoxycholic acid excretion in feces at 100 mg/kg/day, po administered for 4 weeks measured after 30 days relative to control; type: functional; summary of the method: as §5

Row | SMILES | Activity (Rattus norvegicus [1]) | Activity (Rattus norvegicus [2]) [%] | Activity (Rattus norvegicus [3]) [%] | Activity (Rattus norvegicus [4]) [%] | Activity (Rattus norvegicus [5]) [%] | Activity (Rattus norvegicus [6]) [mg/dL] | Activity (Rattus norvegicus [7]) [%] | Activity (Rattus norvegicus [8]) [%] | percent increase (Rattus norvegicus [9]) [%] | Activity (Rattus norvegicus [10]) [%] | Activity (Rattus norvegicus [11]) [%] | Activity (Rattus norvegicus [12]) [%] | Activity (Rattus norvegicus [13]) [%] | Activity (Rattus norvegicus [14]) [nmol/h/mL] | Activity (Rattus norvegicus [15]) [mg/dL] | Activity (Rattus norvegicus [16]) [%] | Activity (Rattus norvegicus [17]) [%] | Activity (Rattus norvegicus [18]) [mg/dL] | Activity (Rattus norvegicus [19]) | Activity (Rattus norvegicus [20]) [%] | also measured
1 | CCOC(=O)C(C)Oc1ccc(C(c2cn(CC)c3ccccc23)c2cn(CC)c3ccccc23)cc1 (configuration not stated) | Active | 25 | 27 | 28 | 26 | 26 | 23 | 11 | 12 | 26 | 25 | 21 | 25 | 12 | 15 | 16 | 14 | 16 | Dose-dependent effect | 23 | Activity (Rattus norvegicus [21]): 29 mg/dL; Activity (Rattus norvegicus [22]): Non-toxic; Activity (Rattus norvegicus [23]): 32%; Activity (Rattus norvegicus [24]): 24%; Activity (Rattus norvegicus [25]): 22%; Activity (Rattus norvegicus [26]): 28%
2 | CCOC(=O)CCCOc1ccc(C(c2cn(C)c3ccccc23)c2cn(C)c3ccccc23)cc1 | Active | 27 | 24 | 23 | 33 | 27 | 26 | 14 | 15 | 21 | 20 | 15 | 28 | 15 | 16 | 14 | 12 | 15 | Dose-dependent effect | 14 | Activity (Rattus norvegicus [21]): 29 mg/dL; Activity (Rattus norvegicus [22]): Non-toxic; Activity (Rattus norvegicus [23]): 29%; Activity (Rattus norvegicus [24]): 22%; Activity (Rattus norvegicus [25]): 20%; Activity (Rattus norvegicus [26]): 31%
